# Assay results as given in ChEMBL document CHEMBL3734696, “Discovery of novel 5-fluoro-N(2),N(4)-diphenylpyrimidine-2,4-diamines as potent inhibitors against CDK2 and CDK9” (Medchemcomm, 2015).
# Test system: Human immunodeficiency virus 1
# Experiment: Antiviral activity against Human immunodeficiency virus 1 NL 4-3 infected in MT4 cells measured on day 4 post infection by p24 assay
# Assay type: functional, organism-based
# Settings: Human immunodeficiency virus 1, NL 4-3, MT4, 96 h
row,EC50 [nM],SMILES
1,1370,Fc1cnc(Nc2cccc(N3CCOCC3)c2)nc1Nc1c(F)cccc1F
2,15,CN1CC[C@H](c2c(O)cc(O)c3c(=O)cc(-c4ccccc4Cl)oc23)[C@H](O)C1 [ALVOCIDIB]
3,7080,CC(=O)N1CCCN(C(=O)c2cccc(Nc3ncc(F)c(Nc4ccc(F)cc4)n3)c2)CC1

# Test system: not listed separately
# Experiment: Antiproliferative activity against human DU145 cells after 3 days by SRB method
# Assay type: functional
# Settings: DU-145, 72 h
# Outline: (§1)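 Freshly trypsinized cells seeded at 1500–7500 per well with compound added from DMSO-diluted stock. After 3 days, attached cells fixed with cold 50% TCA, stained with 0.4% SRB, and bound dye solubilized. Value is the mean of three independent determinations.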
row,SMILES,GI50 [µM]
1,O=C(c1cccc(Nc2ncc(F)c(Nc3ccc(F)cc3)n2)c1)N1CCCCC1,13
2,Fc1cnc(Nc2cccc(N3CCOCC3)c2)nc1Nc1c(F)cccc1F,4.24
3,CN(C)CCNC(=O)c1cccc(Nc2ncc(F)c(Nc3ccc(F)cc3)n2)c1,4.34
4,O=C(Nc1cccc(Nc2ncc(F)c(Nc3ccc(F)cc3)n2)c1)c1cnccn1,26.4
5,Fc1cnc(Nc2cccc(N3CCOCC3)c2)nc1Nc1ccc(Cl)c(Cl)c1,> 10
6,O=C(c1cccc(Nc2ncc(F)c(Nc3ccc(F)cc3)n2)c1)N1CCOCC1,11.9
7,CS(=O)(=O)N1CCN(C(=O)c2cccc(Nc3ncc(F)c(Nc4ccc(F)cc4)n3)c2)CC1,17.9
8,COc1ccc(N2CCN(C)CC2)cc1Nc1ncc(F)c(Nc2ccc(F)cc2)n1,0.91
9,O=C(Nc1ccccn1)c1cccc(Nc2ncc(F)c(Nc3ccc(F)cc3)n2)c1,15.1
10,CN1CCN(C(=O)c2cccc(Nc3ncc(F)c(Nc4ccc(F)cc4)n3)c2)CC1,10.9
11,O=C(Nc1cccc(Nc2ncc(F)c(Nc3ccc(F)cc3)n2)c1)c1cccc([N+](=O)[O-])c1,12.6
12,O=C(NCCO)c1cccc(Nc2ncc(F)c(Nc3ccc(F)cc3)n2)c1,13.4
13,Fc1cnc(Nc2cccc(N3CCOCC3)c2)nc1Nc1cc(Cl)cc(Cl)c1,> 10
14,CN1CC[C@H](c2c(O)cc(O)c3c(=O)cc(-c4ccccc4Cl)oc23)[C@H](O)C1 [ALVOCIDIB],0.15
15,CC(=O)N1CCCN(C(=O)c2cccc(Nc3ncc(F)c(Nc4ccc(F)cc4)n3)c2)CC1,15.7

# Molecular target: CDK9/cyclin T1 (Homo sapiens, UniProt P50750)
# Sequence (O60563 whole entry): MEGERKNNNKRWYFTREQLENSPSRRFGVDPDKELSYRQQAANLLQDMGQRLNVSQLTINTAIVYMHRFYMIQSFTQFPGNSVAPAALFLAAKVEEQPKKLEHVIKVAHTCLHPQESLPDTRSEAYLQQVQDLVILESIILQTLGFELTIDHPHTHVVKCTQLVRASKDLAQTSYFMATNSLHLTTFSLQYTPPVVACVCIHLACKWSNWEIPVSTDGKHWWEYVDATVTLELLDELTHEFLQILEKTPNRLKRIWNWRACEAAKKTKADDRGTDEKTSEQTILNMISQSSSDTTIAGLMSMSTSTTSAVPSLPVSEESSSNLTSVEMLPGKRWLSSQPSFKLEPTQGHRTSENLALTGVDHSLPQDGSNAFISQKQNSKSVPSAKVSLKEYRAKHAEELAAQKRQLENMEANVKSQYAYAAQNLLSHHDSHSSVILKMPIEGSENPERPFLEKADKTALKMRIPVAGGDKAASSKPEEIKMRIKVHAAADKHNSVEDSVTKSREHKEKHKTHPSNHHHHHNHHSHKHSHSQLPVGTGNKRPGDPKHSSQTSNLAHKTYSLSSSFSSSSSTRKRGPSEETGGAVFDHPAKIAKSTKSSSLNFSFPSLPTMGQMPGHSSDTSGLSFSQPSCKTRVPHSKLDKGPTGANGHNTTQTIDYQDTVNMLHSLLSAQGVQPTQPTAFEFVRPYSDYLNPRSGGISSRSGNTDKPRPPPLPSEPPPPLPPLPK
# Sequence (P50750 whole entry): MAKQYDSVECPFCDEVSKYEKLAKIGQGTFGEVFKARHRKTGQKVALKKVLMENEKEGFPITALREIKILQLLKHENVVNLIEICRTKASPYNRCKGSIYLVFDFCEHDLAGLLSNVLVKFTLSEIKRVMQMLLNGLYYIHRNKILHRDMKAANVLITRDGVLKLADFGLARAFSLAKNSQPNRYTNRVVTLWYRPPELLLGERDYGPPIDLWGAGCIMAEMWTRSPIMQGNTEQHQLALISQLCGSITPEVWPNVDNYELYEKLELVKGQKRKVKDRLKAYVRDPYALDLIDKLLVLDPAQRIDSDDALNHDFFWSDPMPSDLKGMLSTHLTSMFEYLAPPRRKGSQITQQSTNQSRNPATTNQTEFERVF
# Experiment: Inhibition of CDK9/Cyclin-T1 (unknown origin) using UlightCFFKNIVTPRTPPPSQGK-amide substrate after 90 mins by […]
# Assay type: protein-complex assay
# Settings: not given
row,IC50 [µM],SMILES
1,0.33,Fc1cnc(Nc2cccc(N3CCOCC3)c2)nc1Nc1c(F)cccc1F
2,1.72,CN(C)CCNC(=O)c1cccc(Nc2ncc(F)c(Nc3ccc(F)cc3)n2)c1
3,> 10,COc1ccc(N2CCN(C)CC2)cc1Nc1ncc(F)c(Nc2ccc(F)cc2)n1
4,11.3,CN1CCN(C(=O)c2cccc(Nc3ncc(F)c(Nc4ccc(F)cc4)n3)c2)CC1
5,15.6,CC(=O)N1CCCN(C(=O)c2cccc(Nc3ncc(F)c(Nc4ccc(F)cc4)n3)c2)CC1

# Test system: MT4
# Experiment: Cytotoxicity against human MT4 cells
# Assay type: cell-based
# Settings: not given
row,SMILES,IC50 [µM]
1,Fc1cnc(Nc2cccc(N3CCOCC3)c2)nc1Nc1c(F)cccc1F,10.2
2,CN1CC[C@H](c2c(O)cc(O)c3c(=O)cc(-c4ccccc4Cl)oc23)[C@H](O)C1 [ALVOCIDIB],0.067

# Test system: A549
# Experiment: Antiproliferative activity against human A549 cells after 3 days by SRB method
# Assay type: functional
# Settings: A549, 72 h
# Outline: as §1
row,SMILES,GI50 [µM]
1,O=C(c1cccc(Nc2ncc(F)c(Nc3ccc(F)cc3)n2)c1)N1CCCCC1,13.2
2,CN(C)CCNC(=O)c1cccc(Nc2ncc(F)c(Nc3ccc(F)cc3)n2)c1,1.45
3,O=C(Nc1cccc(Nc2ncc(F)c(Nc3ccc(F)cc3)n2)c1)c1cnccn1,10.3
4,O=C(c1cccc(Nc2ncc(F)c(Nc3ccc(F)cc3)n2)c1)N1CCOCC1,11.2
5,CS(=O)(=O)N1CCN(C(=O)c2cccc(Nc3ncc(F)c(Nc4ccc(F)cc4)n3)c2)CC1,12.2
6,COc1ccc(N2CCN(C)CC2)cc1Nc1ncc(F)c(Nc2ccc(F)cc2)n1,1.13
7,CN1CCN(C(=O)c2cccc(Nc3ncc(F)c(Nc4ccc(F)cc4)n3)c2)CC1,9.07
8,O=C(NCCO)c1cccc(Nc2ncc(F)c(Nc3ccc(F)cc3)n2)c1,11.8
9,CN1CC[C@H](c2c(O)cc(O)c3c(=O)cc(-c4ccccc4Cl)oc23)[C@H](O)C1 [ALVOCIDIB],0.14
10,CC(=O)N1CCCN(C(=O)c2cccc(Nc3ncc(F)c(Nc4ccc(F)cc4)n3)c2)CC1,9.96

# Next, values leading:
row,GI50 [µM],SMILES
1,1.09,Fc1cnc(Nc2cccc(N3CCOCC3)c2)nc1Nc1c(F)cccc1F
2,12,Fc1cnc(Nc2cccc(N3CCOCC3)c2)nc1Nc1ccc(Cl)c(Cl)c1
3,15.3,O=C(Nc1ccccn1)c1cccc(Nc2ncc(F)c(Nc3ccc(F)cc3)n2)c1
4,7.25,O=C(Nc1cccc(Nc2ncc(F)c(Nc3ccc(F)cc3)n2)c1)c1cccc([N+](=O)[O-])c1
5,11.6,Fc1cnc(Nc2cccc(N3CCOCC3)c2)nc1Nc1cc(Cl)cc(Cl)c1

# Molecular target: Cyclin-dependent kinase 2/cyclin E1 (Homo sapiens, UniProt P24941)
# Experiment: Inhibition of CDK2/cyclin E1 (unknown origin) expressed in Sf9 insect cells using UlightCFFKNIVTPRTPPPSQGK-amide substrate after 15 mins by […]
# Settings: not given
row,IC50 [µM],SMILES
1,5.85,Fc1cnc(Nc2cccc(N3CCOCC3)c2)nc1Nc1c(F)cccc1F
2,4.65,CN(C)CCNC(=O)c1cccc(Nc2ncc(F)c(Nc3ccc(F)cc3)n2)c1
3,> 10,COc1ccc(N2CCN(C)CC2)cc1Nc1ncc(F)c(Nc2ccc(F)cc2)n1
4,22.1,CN1CCN(C(=O)c2cccc(Nc3ncc(F)c(Nc4ccc(F)cc4)n3)c2)CC1
5,60.6,CC(=O)N1CCCN(C(=O)c2cccc(Nc3ncc(F)c(Nc4ccc(F)cc4)n3)c2)CC1

# Test system: not listed separately
# Experiment: Therapeutic index, ratio of IC50 for human MT4 cells to EC50 for Human immunodeficiency virus 1 NL 4-3
# Assay type: cell-based
# Settings: read-out: Ratio IC50/EC50
row,SMILES,selectivity ratio
1,Fc1cnc(Nc2cccc(N3CCOCC3)c2)nc1Nc1c(F)cccc1F,7.45
2,CC(=O)N1CCCN(C(=O)c2cccc(Nc3ncc(F)c(Nc4ccc(F)cc4)n3)c2)CC1,2.18

# Test system: not listed separately
# Experiment: Antiproliferative activity against human KBVIN cells after 3 days by SRB method
# Assay type: functional
# Settings: 72 h
# Outline: as §1
row,SMILES,GI50 [µM]
1,O=C(c1cccc(Nc2ncc(F)c(Nc3ccc(F)cc3)n2)c1)N1CCCCC1,13.8
2,Fc1cnc(Nc2cccc(N3CCOCC3)c2)nc1Nc1c(F)cccc1F,> 10
3,CN(C)CCNC(=O)c1cccc(Nc2ncc(F)c(Nc3ccc(F)cc3)n2)c1,7.26
4,O=C(Nc1cccc(Nc2ncc(F)c(Nc3ccc(F)cc3)n2)c1)c1cnccn1,20.1
5,Fc1cnc(Nc2cccc(N3CCOCC3)c2)nc1Nc1ccc(Cl)c(Cl)c1,> 10
6,O=C(c1cccc(Nc2ncc(F)c(Nc3ccc(F)cc3)n2)c1)N1CCOCC1,13.1
7,CS(=O)(=O)N1CCN(C(=O)c2cccc(Nc3ncc(F)c(Nc4ccc(F)cc4)n3)c2)CC1,> 10
8,COc1ccc(N2CCN(C)CC2)cc1Nc1ncc(F)c(Nc2ccc(F)cc2)n1,0.91
9,O=C(Nc1ccccn1)c1cccc(Nc2ncc(F)c(Nc3ccc(F)cc3)n2)c1,13.7
10,CN1CCN(C(=O)c2cccc(Nc3ncc(F)c(Nc4ccc(F)cc4)n3)c2)CC1,12.3
11,O=C(Nc1cccc(Nc2ncc(F)c(Nc3ccc(F)cc3)n2)c1)c1cccc([N+](=O)[O-])c1,11.3
12,O=C(NCCO)c1cccc(Nc2ncc(F)c(Nc3ccc(F)cc3)n2)c1,21.4
13,Fc1cnc(Nc2cccc(N3CCOCC3)c2)nc1Nc1cc(Cl)cc(Cl)c1,22.5
14,CN1CC[C@H](c2c(O)cc(O)c3c(=O)cc(-c4ccccc4Cl)oc23)[C@H](O)C1 [ALVOCIDIB],0.18
15,CC(=O)N1CCCN(C(=O)c2cccc(Nc3ncc(F)c(Nc4ccc(F)cc4)n3)c2)CC1,16.7
